# Activity calls are given as the source filed them. The calls are words filed in the database; no cut-off is given here.
# Assays:
# [1] = system: MOLT-3; experiment: Effect on Bax expression in human MOLT3 cells by Western blotting method; assay type: functional, cell-based
# In short: (§1)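 Cells were exposed to a range of compound concentrations and harvested at 24 h. Lysates were immunoblotted for caspase proforms and cleaved forms, and for Bcl-2 family proteins.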
# [2] = system: HL-60; experiment: Induction of cell cycle arrest in human HL60 cells assessed as accumulation at subG1 phase at 3 uM after 24 hrs by propidium iodide staining based flow cytometry (reference value: 3.4 +/- 0.3%); assay type: functional
# [3] = system: U-937; experiment: Increase in DR4 expression in human U937 cells at 10 30 uM after 24 hrs by immunoblotting method; assay type: functional, cell-based
# In short: (§2)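 HL-60 and U937 cells were treated with increasing concentrations for 24 h. Lysates were immunoblotted for TRAIL, DR4 and DR5.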
# [4] = system: MOLT-3; experiment: Induction of apoptosis in human MOLT3 cells assessed as pro-caspase-9 cleavage by Western blotting method; assay type: functional, cell-based; in short: as §1
# [5] = system: HL-60; experiment: Induction of cell cycle arrest in human HL60 cells assessed as accumulation at S phase at 10 uM after 12 hrs by propidium iodide staining based flow cytometry (reference value: 14.7 +/- 0.3%); assay type: functional
# [6] = biological target: Mitogen-activated protein kinase; ERK1/ERK2 (Homo sapiens) (UniProt P27361+P28482); experiment: Increase in ERK1/2 phosphorylation in human HL60 cells at 10 to 30 uM after 2 to 6 hrs by Western blotting method; assay type: cell-based; settings: HL-60
# In short: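 HL-60 cells were incubated for a time course. Extracts were immunoblotted with phospho-specific antibodies for ERK 1/2, JNK/SAPK and p38MAPK. Membranes were then stripped and reprobed for the total kinases as loading controls.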
# [7] = system: HL-60; experiment: Induction of cell cycle arrest in human HL60 cells assessed as accumulation at G2/M phase at 1 uM after 12 hrs by propidium iodide staining based flow cytometry (reference value: 18.5 +/- 0.5%); assay type: functional
# [8] = system: HL-60; experiment: Induction of cell cycle arrest in human HL60 cells assessed as accumulation at S phase at 3 uM after 12 hrs by propidium iodide staining based flow cytometry (reference value: 14.7 +/- 0.3%); assay type: functional
# [9] = system: U-937; experiment: Induction of cell cycle arrest in human U937 cells assessed as accumulation at subG1 phase at 1 uM after 24 hrs by propidium iodide staining based flow cytometry (reference value: 3.9 +/- 0.8%); assay type: functional
# [10] = system: HL-60; experiment: Increase in TRAIL expression in human HL60 cells at 10 30 uM after 24 hrs by immunoblotting method; assay type: functional, cell-based; in short: as §2
# [11] = system: MOLT-3; experiment: Induction of apoptosis in human MOLT3 cells assessed as increase in caspase 8 activity using IETD-pNA substrate at 10 uM after 24 hrs; assay type: functional, cell-based
# In short: (§3)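 Cells were given 10 µM for 24 h. Lysates were assayed for cleavage of DEVD-pNA (caspase-3/7), IETD-pNA (caspase-8) and LEHD-pNA (caspase-9). Results are expressed as fold over control, from three independent experiments in triplicate.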
# [12] = system: U-937; experiment: Induction of apoptosis in human U937 cells assessed as pro-caspase-8 processing at 3 and 10 uM after 6 to 24 hrs by immunoblotting method; assay type: functional, cell-based
# In short: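 Kinetic and dose-response experiment: cells were treated with the indicated concentrations and harvested at the indicated times. Pro-caspase-8 and -9 cleavage was detected by immunoblotting with antibodies that bind both the proenzyme and the cleaved fragments.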
# [13] = system: U-937; experiment: Induction of apoptosis in human U937 cells assessed as pro-caspase-3 cleavage by Western blotting method; assay type: functional, cell-based; in short: as §1
# [14] = system: HL-60; experiment: Induction of apoptosis in human HL60 cells assessed as pro-caspase-3 cleavage by Western blotting method; assay type: functional, cell-based; in short: as §1
# [15] = system: MOLT-3; experiment: Induction of apoptosis in human MOLT3 cells assessed as pro-caspase-3 cleavage by Western blotting method; assay type: functional, cell-based; in short: as §1
# [16] = system: HL-60; experiment: Induction of apoptosis in human HL60 cells assessed as pro-caspase-8 cleavage by Western blotting method; assay type: functional, cell-based; in short: as §1
# [17] = system: HL-60; experiment: Induction of cell cycle arrest in human HL60 cells assessed as accumulation at S phase at 3 uM after 24 hrs by propidium iodide staining based flow cytometry (reference value: 17.9 +/- 0.6%); assay type: functional
# [18] = system: U-937; experiment: Cytotoxicity against human U937 cells at 30 uM in presence of 0.5 ug/mL TRAIL incubated simultaneously with drug for 48 hrs by MTT assay; assay type: functional, cell-based
# In short: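 U937 cells, MTT viability read-out. One arm received TRAIL at 0.5 µg/mL together with compound at 30 µM for 48 h. The other arm had compound for 24 h, then TRAIL for 24 h. Three independent experiments, each in triplicate.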
# [19] = system: HL-60; experiment: Induction of cell cycle arrest in human HL60 cells assessed as accumulation at G1 phase at 3 uM after 24 hrs by propidium iodide staining based flow cytometry (reference value: 53 +/- 1.1%); assay type: functional
# [20] = system: HL-60; experiment: Induction of cell cycle arrest in human HL60 cells assessed as accumulation at G2/M phase at 3 uM after 12 hrs by propidium iodide staining based flow cytometry (reference value: 18.5 +/- 0.5%); assay type: functional
# [21] = system: HL-60; experiment: Induction of cell cycle arrest in human HL60 cells assessed as accumulation at G1 phase at 3 uM after 48 hrs by propidium iodide staining based flow cytometry (reference value: 60.4 +/- 0.4%); assay type: functional
# [22] = system: U-937; experiment: Induction of cell cycle arrest in human U937 cells assessed as accumulation at G1 phase at 10 uM after 24 hrs by propidium iodide staining based flow cytometry (reference value: 49.8 +/- 1.5%); assay type: functional
# [23] = system: U-937; experiment: Induction of cell cycle arrest in human U937 cells assessed as accumulation at subG1 phase at 1 uM after 48 hrs by propidium iodide staining based flow cytometry (reference value: 6.7 +/- 0.3%); assay type: functional
# [24] = system: U-937; experiment: Induction of apoptosis in human U937 cells assessed as increase in caspase 3/7 activity using DEVD-pNA substrate at 10 uM after 24 hrs; assay type: functional, cell-based; in short: as §3
# [25] = system: HL-60; experiment: Induction of cell cycle arrest in human HL60 cells assessed as accumulation at G1 phase at 1 uM after 48 hrs by propidium iodide staining based flow cytometry (reference value: 60.4 +/- 0.4%); assay type: functional
# [26] = system: U-937; experiment: Induction of cell cycle arrest in human U937 cells assessed as accumulation at subG1 phase at 10 uM after 48 hrs by propidium iodide staining based flow cytometry (reference value: 6.7 +/- 0.3%); assay type: functional
# [27] = system: HL-60; experiment: Induction of cell cycle arrest in human HL60 cells assessed as accumulation at S phase at 10 uM after 48 hrs by propidium iodide staining based flow cytometry (reference value: 15.3 +/- 0.1%); assay type: functional
# [28] = system: U-937; experiment: Induction of cell cycle arrest in human U937 cells assessed as accumulation at subG1 phase at 10 uM after 24 hrs by propidium iodide staining based flow cytometry (reference value: 3.9 +/- 0.8%); assay type: functional
# [29] = system: HL-60; experiment: Induction of cell cycle arrest in human HL60 cells assessed as accumulation at G2/M phase at 3 uM after 48 hrs by propidium iodide staining based flow cytometry (reference value: 17.9 +/- 0.7%); assay type: functional
# [30] = system: U-937; experiment: Induction of cell cycle arrest in human U937 cells assessed as accumulation at G2/M phase at 3 uM after 48 hrs by propidium iodide staining based flow cytometry (reference value: 19.1 +/- 1.1%); assay type: functional
# [31] = system: U-937; experiment: Induction of cell cycle arrest in human U937 cells assessed as accumulation at S phase at 3 uM after 48 hrs by propidium iodide staining based flow cytometry (reference value: 18.9 +/- 0.2%); assay type: functional
# Mitogen-activated protein kinase; ERK1/ERK2 (Homo sapiens), sequence (P27361 whole entry, looked up): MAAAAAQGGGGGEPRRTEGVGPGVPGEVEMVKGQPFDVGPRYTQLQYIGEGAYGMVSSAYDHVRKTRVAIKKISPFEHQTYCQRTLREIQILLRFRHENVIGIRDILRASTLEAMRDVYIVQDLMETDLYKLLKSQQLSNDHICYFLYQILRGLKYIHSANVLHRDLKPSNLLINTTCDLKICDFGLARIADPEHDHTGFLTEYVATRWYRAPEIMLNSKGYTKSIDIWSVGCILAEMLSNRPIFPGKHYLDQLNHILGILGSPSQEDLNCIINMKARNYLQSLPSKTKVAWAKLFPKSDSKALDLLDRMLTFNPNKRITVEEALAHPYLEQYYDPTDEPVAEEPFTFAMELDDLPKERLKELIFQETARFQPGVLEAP
# Mitogen-activated protein kinase; ERK1/ERK2 (Homo sapiens), sequence (P28482 whole entry, looked up): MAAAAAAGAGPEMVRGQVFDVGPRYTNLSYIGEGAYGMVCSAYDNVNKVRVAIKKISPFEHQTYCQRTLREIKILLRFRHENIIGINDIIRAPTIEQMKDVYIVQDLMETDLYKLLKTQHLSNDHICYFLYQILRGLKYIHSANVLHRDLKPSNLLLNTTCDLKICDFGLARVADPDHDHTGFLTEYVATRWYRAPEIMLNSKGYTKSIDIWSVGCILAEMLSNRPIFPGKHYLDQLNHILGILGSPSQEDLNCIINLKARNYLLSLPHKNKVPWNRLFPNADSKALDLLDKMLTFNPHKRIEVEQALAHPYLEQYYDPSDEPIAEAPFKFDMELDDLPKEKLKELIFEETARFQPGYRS
structure (smiles),measurement,setting,value
O=c1c(O)c(-c2ccc(Br)cc2)oc2ccccc12,Activity,[1],inactive
same,Activity,[2],5.9%
same,Activity,[3],Active
same,Activity,[4],Active
same,Activity,[5],15.9%
same,Activity,[6],Active
same,Activity,[7],19.4%
same,Activity,[8],14.8%
same,Activity,[9],3.7%
same,Activity,[10],Active
same,Activity,[11],Active
same,Activity,[12],Active
same,Activity,[13],inactive
same,Activity,[14],Active
same,Activity,[15],Active
same,Activity,[16],Active
same,Activity,[17],17.6%
same,Activity,[18],Active
same,Activity,[19],50.1%
same,Activity,[20],18.2%
same,Activity,[21],40.4%
same,Activity,[22],40.2%
same,Activity,[23],7%
same,Activity,[24],Active
same,Activity,[25],57.6%
same,Activity,[26],45.7%
same,Activity,[27],7.3%
same,Activity,[28],13.8%
same,Activity,[29],18%
same,Activity,[30],19%
same,Activity,[31],21.2%

# Source: ChEMBL document CHEMBL3352730, “Synthesis and effects on cell viability of flavonols and 3-methyl ether derivatives on human leukemia cells” (Eur J Med Chem, 2014)
